Bioassay records as filed in PubChem BioAssay.
NPY-Y1 PAM-ag: NPY-Y1 receptor potentiators or agonists, primary screen, cell-based | 220,000 tested, 0.37% active | NPY-Y1 expressing cells, potentiator/agonist activation | Neuropeptide Y receptor type 1 (Homo sapiens), P25929 | AID 1304, 2008 | activation, % at 3.6 µM; in the data active means activation above about 33%, passing the limit was not always enough;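 further: cells stimulated with NPY at EC10 then isoproterenol at EC100; 0% = low agonist plus stimulus and 100% = saturating agonist plus stimulus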
Target sequence (P25929 whole entry, looked up): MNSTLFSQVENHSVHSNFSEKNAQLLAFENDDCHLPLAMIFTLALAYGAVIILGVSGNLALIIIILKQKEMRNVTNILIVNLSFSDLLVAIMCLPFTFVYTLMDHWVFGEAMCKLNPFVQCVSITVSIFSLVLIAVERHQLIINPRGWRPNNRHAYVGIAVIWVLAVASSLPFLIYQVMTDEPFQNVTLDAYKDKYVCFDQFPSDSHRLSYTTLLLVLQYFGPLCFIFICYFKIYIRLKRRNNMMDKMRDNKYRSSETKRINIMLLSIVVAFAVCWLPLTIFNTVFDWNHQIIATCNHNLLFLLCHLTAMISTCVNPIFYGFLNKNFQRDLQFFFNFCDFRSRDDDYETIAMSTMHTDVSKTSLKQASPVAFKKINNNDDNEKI
NPY Y1 blocker: NPY-Y1 receptor antagonists, primary screen, cell-based; Neuropeptide Y receptor type 1 (Homo sapiens), P25929; HEK293-CNG Y1 cells, membrane potential fluorescence; NPY at EC95, then isoproterenol; 200,000 tested, 1% active; inhibition, % at 3.6 µM;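 active means inhibition above the campaign mean inhibition of all tested compounds plus 3 SD, cut at about 20% in these data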;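 further: 0% = DMSO wells given NPY plus isoproterenol and 100% = isoproterenol alone without NPY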
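System: HEK293 cells with Y1 receptor plus CNG channel / Probe or stimulus: NPY 25 nM then isoproterenol 1 µM plus Ro 20-1724 25 µM / Compound: one concentration, 3.6 µM, in 0.4% DMSO / Schedule: compound incubation 1 h at room temperature, readout 45 min post-stimulation / Measured by: membrane potential fluorescence / Read-out: % inhibition of NPY effect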
NPY-Y2 PAM-ag: NPY-Y2 potentiators or agonists, primary screen, cell-based. AID 1359, 2008. Neuropeptide Y receptor type 2 (Homo sapiens), P49146. 220,000 tested, 0.45% active. activation, % at 3.6 µM. cells expressing NPY-Y2, potentiator/agonist read-out; in the data active means activation above about 27%;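 further: cells stimulated with NPY near EC25 plus isoproterenol at EC100; 0% = vehicle plus submaximal agonist and 100% = vehicle plus saturating agonist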
Target sequence (P49146 whole entry, looked up): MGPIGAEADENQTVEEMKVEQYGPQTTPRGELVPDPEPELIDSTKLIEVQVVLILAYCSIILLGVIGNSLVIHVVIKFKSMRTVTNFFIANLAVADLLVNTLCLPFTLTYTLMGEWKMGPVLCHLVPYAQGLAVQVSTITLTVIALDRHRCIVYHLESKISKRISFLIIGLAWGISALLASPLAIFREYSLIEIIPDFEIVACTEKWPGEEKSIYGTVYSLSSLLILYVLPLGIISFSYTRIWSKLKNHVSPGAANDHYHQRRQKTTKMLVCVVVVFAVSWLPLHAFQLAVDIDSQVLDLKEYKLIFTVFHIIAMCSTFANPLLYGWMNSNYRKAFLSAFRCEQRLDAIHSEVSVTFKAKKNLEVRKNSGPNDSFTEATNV
NPY Y2 blocker: NPY-Y2 receptor antagonists, primary screen, cell-based | NPY-Y2 expressing cells, antagonist mode | AID 793, 2007 | inhibition, % at 2.7 µM | Neuropeptide Y receptor type 2 (Homo sapiens), P49146 | 140,000 tested, 0.99% active; in the data active means inhibition above about 17%;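 further: 0% = vehicle with agonist challenge and 100% = reference antagonist with challenge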
EP2 antag: human EP2 receptor antagonists, primary screen, TR-FRET cAMP, C6 glioma cells. 260,000 tested, 0.52% active. inhibition, % at 25 µM. Prostaglandin E2 receptor EP2 subtype (Homo sapiens), P43116. C6 glioma cells expressing human EP2; cells stimulated with saturating PGE2;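 active means percent inhibition above 40 after rounding to a whole number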;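 further: rat C6 glioma host cells with rolipram phosphodiesterase inhibitor present; the protocol text gives 20 µM as final concentration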
EP2 mod: EP2 receptor modulators, cAMP readout, primary screen, cell-based, HTRF cAMP, PGE2 stimulation | EP2-expressing cells, cAMP HTRF FRET, PGE2 co-stimulation | induction, % at 25 µM | 260,000 tested, 0.83% active | AID 940, 2007;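 active means compounds whose cAMP rise, as percent of the full-agonist control response, exceeds 60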;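 further: rat C6 glioma line stably carrying human EP2 under a CMV promoter; the protocol text gives 20 µM as final concentration; 100% = response of wells given 1 µM PGE2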
EP2 confirm: cAMP induction in EP2, EP4, beta2-AR and parental cells, confirmation, counter-screen for EP2 modulator project, cell-based, five parallel assays, C6 glioma, HEK293; shares compounds with EP2 mod; AID 1080, 2008; cAMP HTRF induction; plus low (about EC15) PGE2 agonist; 1,300 tested, 47% active; calls only at 20 µM (by protocol);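 active means cAMP induction above 50% in the main assay while under 30% in all four parallel counter assays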;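 further: rat C6 glioma cells stably expressing human EP2 receptor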
* marks the source's active call; other numbers are inactive results; i = inactive; / = not tested or not shown; + = active, no number; ! = not confirmed by another sample. Shown are actives, neighbours in structure and some others; about 2.8% of the full set was active somewhere.

SMILES | NPY-Y1 PAM-ag | NPY Y1 blocker | NPY-Y2 PAM-ag | NPY Y2 blocker | EP2 antag | EP2 mod | EP2 confirm
Cc1occc1-c1nnc(SCC(=O)Nc2ccccc2N2CCCCC2)n1C | -26.3 | 3.8 | 2.2 | -0.5 | 7.2 | 55.2 | i
CC1C(c2ccc(F)cc2)=NOC1C(=O)N(C)C1CCN(C(C)C)CC1 (centres undefined) | / | / | / | / | 6.6 | -46.3 | /
Cc1ccccc1CN(C)CC(=O)Nc1ccccc1Oc1ccccc1 | -13.7 | 5.0 | -18.1 | 5.6 | 4.0 | 67.7* | +
CC1=CC=CC2=NC(=O)CC(C)(C(=O)N(CC(=O)NC(C)(C)C)C3CCCCC3)N12 (centres undefined) | / | / | / | / | 4.0 | 3.9 | /
Cc1cccc(NC(=O)C(C)n2cnc3ccccc3c2=O)c1 (centres undefined) | / | / | / | / | 5.8 | -82.9 | /
CC1CCN(C(=O)CN2CCC(c3ccc4c(c3)OCO4)CC2)CC1 | / | / | / | / | / | -28.8 | /
C[N+](C)(C)CCOC(=O)CCC(=O)OCC[N+](C)(C)C | / | / | / | / | 7.5 | 12.6 | /
Cc1cc(C)c2nc(N3CCCN(C(=O)c4ccco4)CC3)c(C#N)cc2c1 | -5.3 | 4.3 | -18.9 | 3.5 | 7.1 | 69.9* | +
Cc1ccc(OCC(=O)NNC(=O)C2CCN(c3ncccn3)CC2)cc1 | -27.0 | -1.0 | 4.5 | 1.4 | 8.1 | 64.9*! | i
CC(=O)c1ccc(N(C(=O)CS(=O)CC(=O)Nc2ccc(F)cc2)C(C(=O)NC2CCCCC2)c2cccs2)cc1 (centres undefined) | 5.4 | 1.1 | 2.9 | 0.9 | 4.6 | 13.5 | /
O=C(NCc1ccco1)C(c1cccs1)N(C(=O)Cc1cccs1)c1ccccc1 (centres undefined) | 4.2 | 2.3 | 3.1 | 5.1 | 9.2 | 83.4* | i
Cc1cccc(-n2c(CCn3nc(C)c([N+](=O)[O-])c3C)n[nH]c2=S)c1 | -3.9 | -2.5 | -3.9 | 0.0 | 11.3 | 61.5* | i
Clc1ccc2nc(-c3ccncc3)cc(-c3ccccc3)c2c1 | 19.7 | 3.2 | -0.5 | 6.0 | 4.2 | 55.1 | /
CCOc1ccc(C(=O)Nc2ccccc2N2CCCC2)cc1 | -3.8 | 1.7 | -30.6 | 3.4 | 11.5 | -10.9 | /
O=C1c2ccccc2OC2(C=Cc3ccccc3O2)N1Cc1ccccc1 (centres undefined) | 10.9 | -0.2 | -0.3 | 4.6 | / | 76.5* | +
COc1ccccc1NC(=O)N(Cc1ccc(F)cc1)Cc1cc2cccc(C)c2[nH]c1=O | / | / | / | / | 12.1 | -0.3 | /
CC1=C(C(=O)OCc2ccccc2)C(c2ccc(Cl)cc2Cl)NC(=O)N1CCCC(=O)O (centres undefined) | -3.3 | -0.8 | 9.3 | 1.3 | 5.2 | 31.1 | /
Cn1c(=O)[nH]c(=O)c2c1nc(CN1CCN(c3ccccc3F)CC1)n2CCCc1ccccc1 | -11.8 | 2.9 | -1.8 | 3.5 | 12.4 | 85.4* | i
CCn1c(SCC(=O)Nc2cc(C)on2)nc2sc3c(c2c1=O)CCCC3 | -35.8 | 10.9 | -3.7 | 6.0 | / | 8.5 | /
O=C(CN1C(=O)c2ccccc2C1=O)c1ccccc1 | -1.2 | 0.0 | 7.0 | 0.9 | 7.3 | -2.6 | /
CCOC(=O)c1sc(NC(=O)C(CC)OC(=O)C(CC(C)C)NC(=O)c2ccccc2)nc1C (centres undefined) | -16.8 | -7.1 | -7.6 | 2.3 | 18.5 | 67.4* | i
CCCCNc1nc(N(C)c2ccccc2)nc(-n2ccnc2)n1 | 0.5 | 3.2 | 16.4 | 2.6 | 1.9 | 77.3* | +
COc1cc(C(=O)N2CCCCC2c2nc3ccccc3[nH]2)cc(OC)c1OC (centres undefined) | / | / | / | / | / | -22.1 | /
Cc1ccccc1Nc1cccc2nonc12 | -14.4 | 1.7 | 3.5 | 3.9 | 6.8 | 66.5* | +
COc1ccc(S(=O)(=O)N2CC=C[C@H]2C(=O)NC2CCCCC2)cc1 | / | / | / | / | / | -47.3 | /
SMILES | NPY-Y1 PAM-ag | NPY Y1 blocker | NPY-Y2 PAM-ag | NPY Y2 blocker | EP2 antag | EP2 mod | EP2 confirm
COC(=O)c1c(NC(=S)NN2CCOCC2)sc2c1CCCC2 | 4.5 | 2.6 | 0.9 | / | 4.2 | 46.5 | i
CCC(c1nnnn1CC1CCCO1)N(Cc1cc2cc(C)cc(C)c2[nH]c1=O)CC1CCCO1 (centres undefined) | / | / | / | / | 13.2 | 2.0 | /
COCCn1nnnc1C(c1cc2ccc(C)cc2[nH]c1=O)N1CCN(c2cccc(C)c2C)CC1 (centres undefined) | / | / | / | / | 8.5 | 30.8 | /
C=C(C)COc1ccccc1CN1CCC(NC(C)=O)(c2ccccc2F)CC1 | / | / | / | / | 6.0 | -19.1 | /
CC1=C(C(=O)OCc2ccccc2)C(c2ccc(Cl)cc2Cl)NC(=O)N1CCCCCC(=O)O (centres undefined) | 3.4 | -5.9 | 1.7 | 2.2 | 6.5 | 66.0* | i
COc1ccc(-n2c(CCc3ccccc3)nnc2SCC(=O)c2ccccc2)cc1 | 0.3 | -0.8 | -1.5 | 6.5 | 14.9 | 52.5 | i
Cc1ccccc1-n1c(SCC(=O)N2CCCC2)nnc1-c1ccccn1 | 14.1 | 3.1 | 7.4 | 0.3 | 11.1 | 65.9* | i
CCOC(=O)c1sc(NC(=O)CN2C(=O)c3cccc4cccc(c34)C2=O)nc1C | 1.9 | -5.7 | -0.6 | -0.2 | -3.3 | 66.1* | i
COc1nc(-c2ccccc2)nnc1-c1ccccc1 | -35.1 | 12.0 | -19.6 | / | 5.3 | 74.6* | i
CSc1ccccc1NC(=O)COc1ccc(Cl)cc1C | -37.0 | 13.8 | -5.7 | 10.4 | 12.2 | 66.5* | +
COc1ccc(NC(=O)C2(c3ccc(OC)cc3)CCOCC2)cc1 | / | / | / | / | 11.6 | 3.3 | /
N#CC(C#N)=C1C=CC=CN1/C(=C\c1ccccc1Cl)C(=O)c1ccccc1 | -27.1 | -5.3 | -7.7 | 7.6 | 24.4 | -29.6 | /
COC(=O)c1c(NC(=O)C2CC2)sc2c1CCCC2 | 3.4 | 4.9 | 16.9 | 2.8 | 3.5 | 58.9 | i
Cc1sc(NC(=O)c2cccs2)c(C(=O)OC(C)C)c1C | -2.0 | 5.6 | -4.1 | 4.0 | 7.5 | 78.5* | +
COC(=O)C1=C(C)NC2=C(C(=O)CCC2)C1c1cccs1 (centres undefined) | 13.0 | 1.0 | -1.5 | 0.0 | 2.0 | 1.3 | /
Cc1cccc(Oc2nc(-c3ccccn3)nc3ccccc23)c1 | -59.0 | / | -24.0 | / | 13.0 | 47.2 | /
O=C(O)COc1ccc(/C=C/c2ccc3cccc([N+](=O)[O-])c3n2)cc1 | -19.8 | -4.8 | 5.3 | -1.2 | 6.1 | 89.2* | +
O=C(Cc1ccc(F)cc1Cl)N1CCC(O)(c2ccccn2)CC1 | / | / | / | / | / | -21.4 | /
O=C(c1ccc(Cl)cc1)c1oc2ccccc2c1CS(=O)c1ccccc1 (centres undefined) | -42.0 | 5.8 | -24.0 | 9.1 | 0.6 | 71.2* | +
Cc1nc(SCCC(=O)O)c2ccccc2n1 | -16.5 | 7.5 | -20.8 | 8.2 | 25.0 | 82.5* | i
CCn1c2ccccc2c2cc(Nc3cc(C)nc4ncnn34)ccc21 | 4.8 | 14.1 | 1.1 | 2.3 | 8.0 | 82.7* | +
COc1cccc(C(=O)Nc2cccc(OCC(=O)O)c2)c1 | -15.4 | 6.1 | -11.3 | 6.3 | 5.6 | 92.6* | +
